Experimental data pooled from the literature.
Each line is one published result; the experiments were not run side by side.

Compound	tested on	assay	system	setting	quantity	result
O=C(c1ccc(-n2sc3ncccc3c2=O)cc1)N1CCOCC1		metabolic stability	human, liver microsomes		half-life	> 120 min
CCCCCCCCCCOc1cc2c(O)c(C(=O)OCC)cnc2cc1OCC	HepG2	cell growth or viability		72 h	IC50	> 100 µM
Cc1cc(C)nc(Nc2ncc(C(=O)NCCc3c(C)[nH]c4ccccc34)cn2)c1		metabolic stability	male human, hepatocytes	1 µM	half-life	41 min
COC(=O)[C@@H]1[C@@H](c2ccccc2)[C@]2(c3ccc(OC)cc3)Oc3cc(OC)cc(OC)c3[C@@]23N=C(C)N[C@@]13O	HepG2	cell growth or viability, MTT		48 h	CC50	0.0105 µM
CN1CCCCC1Cn1cc(C(=O)c2cc([N+](=O)[O-])ccc2I)c2ccccc21 (racemic)			mouse, plasma	intravenous, 25 mg/kg	MRT	54.7 min
CCC1(c2ccccc2)C(=O)NC(=O)NC1=O	HepG2	cell growth or viability, ATP luminescence			CC50	> 1000 µM
O=C1[O][Pt]2([NH][C@@H]3CCCC[C@H]3[NH]2)[O]C1=O (relative stereo)			cynomolgus monkey, plasma	intravenous, 2 mg/kg	AUC(0-t)	9.17 µg·h/mL
N=c1c2c(-c3ccccc3)c(-c3ccccc3)n(Cc3ccccc3)c2ncn1[C@H]1CC[C@H](O)CC1			male cynomolgus monkey, plasma	oral, 1 mg/kg, single dose	AUC(0-inf)	27800 ng·h/mL
